Source: ChEMBL document CHEMBL4715736, “Identification of anticancer agents based on the thieno[2,3-b]pyridine and 1H-pyrazole molecular scaffolds” (2016)

Key:
Format in all cases: functional
Details in all cases: read-out: Activity
K562 = assay: Growth inhibition of human K562 cells assessed as cell growth at 10 uM incubated for 48 hrs by sulforhodamine B assay relative to control
Procedure, shortened: (§1)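 Submitted to the NCI Developmental Therapeutics Program for the NCI60 human tumour cell line panel. First screen at a single 10 µM concentration. Read-out is growth relative to untreated control cells set at 100%.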

TK-10 = assay: Growth inhibition of human TK-10 cells assessed as cell growth at 10 uM incubated for 48 hrs by sulforhodamine B assay relative to control
Procedure, shortened: (§2)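 Run by the NCI Developmental Therapeutics Program as part of its 60-line human tumour panel. Each compound tested at a single 10 µM dose. Growth expressed as % relative to untreated control cells (100%).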

MOLT-4 = assay: Growth inhibition of human MOLT-4 cells assessed as cell growth at 10 uM incubated for 48 hrs by sulforhodamine B assay relative to control; procedure, shortened: as §1
HL-60(TB) = assay: Growth inhibition of human HL-60(TB) cells assessed as cell growth at 10 uM incubated for 48 hrs by sulforhodamine B assay relative to control
Procedure, shortened: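 Screened by the NCI Developmental Therapeutics Program on its panel of 60 human tumour cell lines. Compounds were first tested at a single 10 µM dose, and compounds active there went to dose-response curves. Growth is expressed relative to untreated control (100%). GI50 (50% of maximal proliferation inhibition) and TGI (total growth inhibition) were derived from the dose-response data.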

SNB-75 = assay: Growth inhibition of human SNB-75 cells assessed as cell growth at 10 uM incubated for 48 hrs by sulforhodamine B assay relative to control; procedure, shortened: as §2
HCT-15 = assay: Growth inhibition of human HCT-15 cells assessed as cell growth at 10 uM incubated for 48 hrs by sulforhodamine B assay relative to control; procedure, shortened: as §1
BT-549 = assay: Growth inhibition of human BT-549 cells assessed as cell growth at 10 uM incubated for 48 hrs by sulforhodamine B assay relative to control
Procedure, shortened: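 NCI Developmental Therapeutics Program NCI60 human tumour cell line panel, one-dose primary screen with every compound at 10 µM. Growth is expressed as % of untreated control cells (100%).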

786-0 = assay: Growth inhibition of human 786-0 cells assessed as cell growth at 10 uM incubated for 48 hrs by sulforhodamine B assay relative to control
Procedure, shortened: (§3)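 NCI Developmental Therapeutics Program NCI60 panel. Compounds that were active in the 10 µM one-dose screen went on to dose–response testing. Growth at each concentration is expressed relative to untreated control (100%). GI50 (concentration giving 50% of maximal inhibition of proliferation) and TGI (concentration giving total growth inhibition) were derived from the curves.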

NCI-H522 = assay: Growth inhibition of human NCI-H522 cells assessed as cell growth at 10 uM incubated for 48 hrs by sulforhodamine B assay relative to control; procedure, shortened: as §1
SR = assay: Growth inhibition of human SR cells assessed as cell growth at 10 uM incubated for 48 hrs by sulforhodamine B assay relative to control; procedure, shortened: as §2
MDA-MB-231 = assay: Growth inhibition of human MDA-MB-231 cells assessed as cell growth at 10 uM incubated for 48 hrs by sulforhodamine B assay relative to control; procedure, shortened: as §1
MDA-MB-435 = assay: Growth inhibition of human MDA-MB-435 cells assessed as cell growth at 10 uM incubated for 48 hrs by sulforhodamine B assay relative to control; procedure, shortened: as §1
SW-620 = assay: Growth inhibition of human SW-620 cells assessed as cell growth at 10 uM incubated for 48 hrs by sulforhodamine B assay relative to control; procedure, shortened: as §2
A498 = assay: Growth inhibition of human A498 cells assessed as cell growth at 10 uM incubated for 48 hrs by sulforhodamine B assay relative to control; procedure, shortened: as §3
SF-268 = assay: Growth inhibition of human SF-268 cells assessed as cell growth at 10 uM incubated for 48 hrs by sulforhodamine B assay relative to control; procedure, shortened: as §2
UO-31 = assay: Growth inhibition of human UO-31 cells assessed as cell growth at 10 uM incubated for 48 hrs by sulforhodamine B assay relative to control; procedure, shortened: as §2
SK-OV-3 = assay: Growth inhibition of human SK-OV-3 cells assessed as cell growth at 10 uM incubated for 48 hrs by sulforhodamine B assay relative to control; procedure, shortened: as §2
NCI/ADR-RES = assay: Growth inhibition of human NCI/ADR-RES cells assessed as cell growth at 10 uM incubated for 48 hrs by sulforhodamine B assay relative to control; procedure, shortened: as §1
Hs-578T = assay: Growth inhibition of human Hs-578T cells assessed as cell growth at 10 uM incubated for 48 hrs by sulforhodamine B assay relative to control; procedure, shortened: as §1
HT-29 = assay: Growth inhibition of human HT-29 cells assessed as cell growth at 10 uM incubated for 48 hrs by sulforhodamine B assay relative to control; procedure, shortened: as §1
SK-MEL-2 = assay: Growth inhibition of human SK-MEL-2 cells assessed as cell growth at 10 uM incubated for 48 hrs by sulforhodamine B assay relative to control; procedure, shortened: as §2
NCI-H226 = assay: Growth inhibition of human NCI-H226 cells assessed as cell growth at 10 uM incubated for 48 hrs by sulforhodamine B assay relative to control; procedure, shortened: as §1
PC-3 = assay: Growth inhibition of human PC-3 cells assessed as cell growth at 10 uM incubated for 48 hrs by sulforhodamine B assay relative to control; procedure, shortened: as §2
CAKI-1 = assay: Growth inhibition of human CAKI-1 cells assessed as cell growth at 10 uM incubated for 48 hrs by sulforhodamine B assay relative to control; procedure, shortened: as §3

`CCOc1ccc(-c2cc(N)n(S(=O)(=O)c3ccc(OC)cc3)n2)cc1` gave a growth at 10 µM (K562) of 105%, a growth at 10 µM (TK-10) of 130% and a growth at 10 µM (MOLT-4) of 85.2%. The growth at 10 µM (HL-60(TB)) was 126%, the growth at 10 µM (SNB-75) was 89.9% and the growth at 10 µM (HCT-15) was 98.7%. For the same compound, the growth at 10 µM (BT-549) was 111%, the growth at 10 µM (786-0) was 108% and the growth at 10 µM (NCI-H522) was 101%. It also gave a growth at 10 µM (SR) of 116%, a growth at 10 µM (MDA-MB-231) of 92.4% and a growth at 10 µM (MDA-MB-435) of 101%. It also gave a growth at 10 µM (SW-620) of 110%, a growth at 10 µM (A498) of 92.5% and a growth at 10 µM (SF-268) of 109%. The growth at 10 µM (UO-31) was 91.2%, the growth at 10 µM (SK-OV-3) was 114% and the growth at 10 µM (NCI/ADR-RES) was 103%. For the same compound, the growth at 10 µM (Hs-578T) was 99.7%, the growth at 10 µM (HT-29) was 105% and the growth at 10 µM (SK-MEL-2) was 110%. The growth at 10 µM (NCI-H226) was 97.7% and the growth at 10 µM (PC-3) was 88.6%.
For `CC1(C)CCc2cc(-c3ccn(S(=O)(=O)c4ccc(C(C)(C)C)cc4)n3)ccc2O1`, the growth at 10 µM (K562) was 72.2%, the growth at 10 µM (TK-10) was 84.3% and the growth at 10 µM (MOLT-4) was 98.5%. It also gave a growth at 10 µM (HL-60(TB)) of 111%, a growth at 10 µM (SNB-75) of 100% and a growth at 10 µM (HCT-15) of 87%. For the same compound, the growth at 10 µM (786-0) was 79.9%, the growth at 10 µM (NCI-H522) was 66.5% and the growth at 10 µM (SR) was 77.8%. It also gave a growth at 10 µM (MDA-MB-231) of 78.4%, a growth at 10 µM (MDA-MB-435) of 93% and a growth at 10 µM (SW-620) of 89.7%. The growth at 10 µM (A498) was 68.4%, the growth at 10 µM (SF-268) was 92.1% and the growth at 10 µM (UO-31) was 84.8%. For the same compound, the growth at 10 µM (NCI/ADR-RES) was 82.5%, the growth at 10 µM (Hs-578T) was 97.8% and the growth at 10 µM (CAKI-1) was 68.9%. It also gave a growth at 10 µM (SK-MEL-2) of 58.2%, a growth at 10 µM (NCI-H226) of 70.5% and a growth at 10 µM (PC-3) of 72.9%.
With `COc1ccc(-c2ccn(S(=O)(=O)c3ccc(C)cc3)n2)cc1` the growth at 10 µM (K562) was 75.4%, the growth at 10 µM (MOLT-4) was 95.2% and the growth at 10 µM (HL-60(TB)) was 114%. For the same compound, the growth at 10 µM (SNB-75) was 92.5%, the growth at 10 µM (HCT-15) was 84.2% and the growth at 10 µM (786-0) was 83%. The growth at 10 µM (SR) was 79.2%, the growth at 10 µM (MDA-MB-231) was 89.2% and the growth at 10 µM (MDA-MB-435) was 94.1%. It also gave a growth at 10 µM (SW-620) of 90.2%, a growth at 10 µM (A498) of 63.2% and a growth at 10 µM (SF-268) of 95.9%. The growth at 10 µM (UO-31) was 75.9%, the growth at 10 µM (NCI/ADR-RES) was 78.7% and the growth at 10 µM (Hs-578T) was 96%. For the same compound, the growth at 10 µM (CAKI-1) was 69.5%, the growth at 10 µM (NCI-H226) was 68.5% and the growth at 10 µM (PC-3) was 81.2%.
With `CC(=O)Nc1ccc(S(=O)(=O)n2ccc(-c3ccc4c(c3)CCC(C)(C)O4)n2)cc1` the growth at 10 µM (K562) was 36.7%, the growth at 10 µM (TK-10) was 55.1% and the growth at 10 µM (MOLT-4) was 50.7%. It also gave a growth at 10 µM (HL-60(TB)) of 91.9%, a growth at 10 µM (SNB-75) of 81.5% and a growth at 10 µM (HCT-15) of 59.3%. The growth at 10 µM (786-0) was 79.8%, the growth at 10 µM (NCI-H522) was 54% and the growth at 10 µM (SR) was 56.4%. It also gave a growth at 10 µM (MDA-MB-231) of 88.6%, a growth at 10 µM (MDA-MB-435) of 67.3% and a growth at 10 µM (SW-620) of 82.5%. The growth at 10 µM (A498) was 21.9%, the growth at 10 µM (SF-268) was 77.2% and the growth at 10 µM (UO-31) was 67.9%. It also gave a growth at 10 µM (NCI/ADR-RES) of 56.9%, a growth at 10 µM (Hs-578T) of 102% and a growth at 10 µM (CAKI-1) of 48.8%. It also gave a growth at 10 µM (SK-MEL-2) of 53.5%, a growth at 10 µM (NCI-H226) of 52.4% and a growth at 10 µM (PC-3) of 44.4%.
For `COc1ccc(S(=O)(=O)n2ccc(-c3ccc(OC(C)C)cc3)n2)cc1`, the growth at 10 µM (K562) was 53.6%, the growth at 10 µM (MOLT-4) was 86.9% and the growth at 10 µM (HL-60(TB)) was 90.3%. It also gave a growth at 10 µM (SNB-75) of 96.9%, a growth at 10 µM (HCT-15) of 87.6% and a growth at 10 µM (786-0) of 81.1%. For the same compound, the growth at 10 µM (SR) was 75.7%, the growth at 10 µM (MDA-MB-231) was 93% and the growth at 10 µM (MDA-MB-435) was 94.6%. It also gave a growth at 10 µM (SW-620) of 86.3%, a growth at 10 µM (A498) of 48.5% and a growth at 10 µM (SF-268) of 100%. It also gave a growth at 10 µM (UO-31) of 76.4%, a growth at 10 µM (NCI/ADR-RES) of 81.3% and a growth at 10 µM (Hs-578T) of 95.5%. For the same compound, the growth at 10 µM (CAKI-1) was 66%, the growth at 10 µM (NCI-H226) was 78.8% and the growth at 10 µM (PC-3) was 73.2%.
